Calls of active or inactive are those of the source. No cut-off for these calls is given here.
Tests used:
CYP3A4 [1] = target: T1, CYP3A4 (Homo sapiens, UniProt P08684); experiment: Inhibition of human liver microsome CYP3A4 using midazolam as substrate assessed as residual activity at 1 uM; type: ADME; conditions: human liver microsomes, probe midazolam, read-out: Activity
How it was run: (§1)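 Human liver microsomes in a high-throughput multiple-CYP assay covering CYP1A2, 2B6, 2C9, 2C19, 2D6 and 3A4. Test compound at 1 and 10 μM; isoform activity expressed as % of control.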

CYP2B6 [2] = target: T2, CYP2B6 (Homo sapiens, UniProt P20813); experiment: Inhibition of human liver microsome CYP2B6 using bupropion as substrate assessed as residual activity at 10 uM; type: ADME; conditions: human liver microsomes, probe bupropion, read-out: Activity; how it was run: as §1
CYP3A4 [3] = target: T1, CYP3A4; experiment: Inhibition of human liver microsome CYP3A4 using testosterone as substrate assessed as residual activity at 1 uM; type: ADME; conditions: human liver microsomes, probe testosterone, read-out: Activity; how it was run: as §1
[4] = target: T3, Neuronal acetylcholine receptors; alpha-3/beta-4, alpha-5, beta-2 (Homo sapiens) (UniProt P17787+P30926+P32297+P30532); experiment: Agonist activity at alpha3beta4alpha5beta2 nACHR in human SH-SY5Y cells at 10 uM by 86Rb+ efflux assay; type: functional, cell-based
Liver microsomes [5] = experiment: Drug metabolism in rat liver microsomes assessed as unchanged parent compound at 1 to 10 uM; type: ADME, Microsome; conditions: TDE = time-dependent effect
[6] = Inhibition of adrenergic receptor at 10 uM
CYP1A2 [7] = target: T4, CYP1A2 (Homo sapiens, UniProt P05177); experiment: Inhibition of human liver microsome CYP1A2 using phenacetin as substrate assessed as residual activity at 10 uM; type: ADME; conditions: human liver microsomes, probe phenacetin, read-out: Activity; how it was run: as §1
Mus musculus [8] = experiment: Antidepressant activity in BALB/cJ mouse assessed as reduction in immobility at 1 mg/kg, ip measured after 30 mins post drug administration by forced swim test; type: functional, organism-based; set-up: dose 1 mg/kg
How it was run: (§2)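 Male BALB/cJ mice aged 8–10 weeks; drug given in injectable water by IP injection at 10 mL/kg. Thirty minutes later each mouse was placed in a glass cylinder of water at 23±1 °C, 12 cm deep. Immobility (floating) was scored over a 6 min trial. n = 9–10/group; ANOVA followed by Fisher's PLSD versus vehicle.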

[9] = Inhibition of sigma receptor at 10 uM
[10] = Inhibition of serotonin receptor at 10 uM
[11] = Metabolic stability in human liver microsomes assessed as unchanged parent compound at 1 uM after 60 mins; type: ADME, Microsome; conditions: read-out: Stability
How it was run: (§3)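 Test article incubated with human liver microsomes at 1 and 10 μM. Samples taken at 0, 15, 30 and 60 min, and parent remaining quantified by LC-MS/MS.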

[12] = Plasma protein binding in mouse at 0.1 to 10 uM by equilibrium dialysis; type: ADME, cell-free; conditions: read-out: PPB (converted)
How it was run: (§4)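 Equilibrium dialysis against human or mouse plasma, with test compound at 0, 0.1, 1 and 10 μM; results expressed as mean percentage of compound bound to plasma proteins.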

[13] = target: Neuronal acetylcholine receptor; alpha2/beta4 (Rattus norvegicus, UniProt P12389+P12392); experiment: Displacement of [3H]epibatidine from rat alpha2beta4 nACHR; type: protein-complex assay
hERG (KCNH2) = hERG (KCNH2) (Homo sapiens, UniProt Q12809); experiment: Inhibition of human recombinant ERG expressed in HEK293 cells at 10 uM by fluorescence-based membrane potential analysis; type: cell-based; conditions: HEK293 cells expressing human recombinant ERG
How it was run: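 HEK293 cells stably expressing recombinant human hERG, read in a fluorescence-based membrane potential assay. Test compound at 10 μM, compared with a negative control.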

CYP2C19 [14] = target: T5, CYP2C19 (Homo sapiens, UniProt P33261); experiment: Inhibition of human liver microsome CYP2C19 using mephenytoin as substrate assessed as residual activity at 10 uM; type: ADME; conditions: human liver microsomes, probe mephenytoin, read-out: Activity; how it was run: as §1
[15] = target: Neuronal acetylcholine receptor; alpha3/beta2 (Rattus norvegicus, UniProt P04757+P12390); experiment: Displacement of [3H]epibatidine from rat alpha3beta2 nACHR; type: protein-complex assay
[16] = Plasma protein binding in human at 0.1 to 10 uM by equilibrium dialysis; type: ADME, cell-free; conditions: read-out: PPB (converted); how it was run: as §4
CYP2C9 [17] = target: T6, CYP2C9 (Homo sapiens, UniProt P11712); experiment: Inhibition of human liver microsome CYP2C9 using diclofenac as substrate assessed as residual activity at 10 uM; type: ADME; conditions: human liver microsomes, probe diclofenac, read-out: Activity; how it was run: as §1
[18] = Inhibition of dopamine receptor at 10 uM
CYP1A2 [19] = target: T4, CYP1A2; experiment: Inhibition of human liver microsome CYP1A2 using phenacetin as substrate assessed as residual activity at 1 uM; type: ADME; conditions: human liver microsomes, probe phenacetin, read-out: Activity; how it was run: as §1
[20] = Inhibition of muscarinic receptor at 10 uM
[21] = Metabolic stability in rat liver microsomes assessed as unchanged parent compound at 10 uM after 60 mins; type: ADME, Microsome; conditions: read-out: Stability
Liver microsomes [22] = experiment: Drug metabolism in human liver microsomes assessed as unchanged parent compound at 1 to 10 uM; type: ADME, Microsome; conditions: TDE = time-dependent effect; how it was run: as §3
[23] = Inhibition of GABA receptor at 10 uM
[24] = Metabolic stability in rat liver microsomes assessed as unchanged parent compound at 1 uM after 60 mins; type: ADME, Microsome; conditions: read-out: Stability
[25] = target: T3, Neuronal acetylcholine receptors; alpha-3/beta-4, alpha-5, beta-2 (Homo sapiens); experiment: Inhibition of alpha3beta4alpha5beta2 nACHR in human SH-SY5Y cells at 10 uM by 86Rb+ efflux assay; type: cell-based
[26] = Displacement of [3H]epibatidine from rat forebrain alpha4beta2* nACHR
[27] = Inhibition of histamine receptor at 10 uM
CYP2D6 [28] = target: T7, CYP2D6 (Homo sapiens, UniProt P10635); experiment: Inhibition of human liver microsome CYP2D6 using […] as substrate assessed as residual activity at 10 uM; type: ADME; conditions: human liver microsomes, probe burfuralol, read-out: Activity; how it was run: as §1
[29] = Metabolic stability in human liver microsomes assessed as unchanged parent compound at 10 uM after 60 mins; type: ADME, Microsome; conditions: read-out: Stability
How it was run: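 Test article incubated with human liver microsomes at 1 μM and 10 μM; aliquots taken at 0, 15, 30 and 60 min and analysed by LC-MS/MS for remaining unchanged parent drug.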

CYP2D6 [30] = target: T7, CYP2D6; experiment: Inhibition of human liver microsome CYP2D6 using bufuralol as substrate assessed as residual activity at 1 uM; type: ADME; conditions: human liver microsomes, probe bufuralol, read-out: Activity; how it was run: as §1
CYP3A4 [31] = target: T1, CYP3A4; experiment: Inhibition of human liver microsome CYP3A4 using testosterone as substrate assessed as residual activity at 10 uM; type: ADME; conditions: human liver microsomes, probe testosterone, read-out: Activity; how it was run: as §1
CYP2C9 [32] = target: T6, CYP2C9; experiment: Inhibition of human liver microsome CYP2C9 using diclofenac as substrate assessed as residual activity at 1 uM; type: ADME; conditions: human liver microsomes, probe diclofenac, read-out: Activity; how it was run: as §1
CYP3A4 [33] = target: T1, CYP3A4; experiment: Inhibition of human liver microsome CYP3A4 using midazolam as substrate assessed as residual activity at 10 uM; type: ADME; conditions: human liver microsomes, probe midazolam, read-out: Activity; how it was run: as §1
Mus musculus [34] = experiment: Antidepressant activity in BALB/cJ mouse assessed as reduction in immobility at 5 mg/kg, ip measured after 30 mins post drug administration by forced swim test; type: functional, organism-based; set-up: dose 5 mg/kg; how it was run: as §2
Mus musculus [35] = experiment: Antidepressant activity in BALB/cJ mouse assessed as reduction in immobility at 5 mg/kg, po measured after 30 mins post drug administration by forced swim test; type: functional, organism-based; set-up: dose 5 mg/kg
How it was run: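 Male BALB/cJ mice aged 8–10 weeks; drug given in injectable water by oral gavage at 10 mL/kg. Thirty minutes later each mouse was placed in water at 23±1 °C, 12 cm deep. Immobility time was recorded over a 6 min trial. n = 9–10/group; ANOVA followed by Fisher's PLSD.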

[36] = target: Neuronal acetylcholine receptor; alpha4/beta4 (Rattus norvegicus, UniProt P09483+P12392); experiment: Displacement of [3H]epibatidine from rat alpha4beta4 nACHR; type: protein-complex assay
[37] = Inhibition of opioid receptor at 10 uM
CYP2B6 [38] = target: T2, CYP2B6; experiment: Inhibition of human liver microsome CYP2B6 using bupropion as a substrate assessed as residual activity at 1 uM; type: ADME; conditions: human liver microsomes, probe bupropion, read-out: Activity; how it was run: as §1
[39] = Binding affinity to rat forebrain alpha7* nACHR at 10 uM
[40] = target: Acetylcholine receptor; alpha1/beta1/delta/gamma (Homo sapiens) (UniProt P02708+P07510+P11230+Q07001); experiment: Agonist activity at alpha1betagammadelta nACHR in human TE671/RD cells by 86Rb+ efflux assay; type: functional, cell-based
CYP2C19 [41] = target: T5, CYP2C19; experiment: Inhibition of human liver microsome CYP2C19 using mephenytoin as substrate assessed as residual activity at 1 uM; type: ADME; conditions: human liver microsomes, probe mephenytoin, read-out: Activity; how it was run: as §1
[42] = target: Neuronal acetylcholine receptor subunit alpha-7 (Rattus norvegicus, UniProt Q05941); experiment: Binding affinity to rat alpha7 nACHR […]

T1 sequence (P08684 whole entry, canonical isoform): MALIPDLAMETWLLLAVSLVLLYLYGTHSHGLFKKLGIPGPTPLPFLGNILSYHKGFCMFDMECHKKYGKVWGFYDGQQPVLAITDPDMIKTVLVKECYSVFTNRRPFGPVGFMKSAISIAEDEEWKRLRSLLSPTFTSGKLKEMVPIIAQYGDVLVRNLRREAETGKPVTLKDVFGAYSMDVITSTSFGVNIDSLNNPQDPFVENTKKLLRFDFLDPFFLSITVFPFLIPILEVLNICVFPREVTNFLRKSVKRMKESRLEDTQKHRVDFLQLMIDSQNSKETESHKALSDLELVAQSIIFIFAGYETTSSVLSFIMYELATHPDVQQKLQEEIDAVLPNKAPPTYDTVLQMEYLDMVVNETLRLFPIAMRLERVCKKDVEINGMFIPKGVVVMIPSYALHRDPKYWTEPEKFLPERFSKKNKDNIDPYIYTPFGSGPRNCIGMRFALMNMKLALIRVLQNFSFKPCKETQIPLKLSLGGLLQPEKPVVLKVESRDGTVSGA
T7 sequence (P10635 whole entry): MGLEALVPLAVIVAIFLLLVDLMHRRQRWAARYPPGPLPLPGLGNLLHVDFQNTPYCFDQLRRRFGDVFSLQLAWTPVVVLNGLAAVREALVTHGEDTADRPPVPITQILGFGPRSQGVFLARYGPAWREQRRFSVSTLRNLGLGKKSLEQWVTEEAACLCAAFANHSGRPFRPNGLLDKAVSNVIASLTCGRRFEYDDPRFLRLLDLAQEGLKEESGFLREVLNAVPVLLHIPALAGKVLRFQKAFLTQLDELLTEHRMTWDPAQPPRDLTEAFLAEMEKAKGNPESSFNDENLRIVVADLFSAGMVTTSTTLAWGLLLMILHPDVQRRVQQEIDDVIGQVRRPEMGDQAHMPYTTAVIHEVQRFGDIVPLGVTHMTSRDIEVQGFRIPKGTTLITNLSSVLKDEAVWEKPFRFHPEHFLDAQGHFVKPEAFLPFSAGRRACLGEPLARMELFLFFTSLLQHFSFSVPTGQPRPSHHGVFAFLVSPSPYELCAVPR
T5 sequence (P33261 whole entry): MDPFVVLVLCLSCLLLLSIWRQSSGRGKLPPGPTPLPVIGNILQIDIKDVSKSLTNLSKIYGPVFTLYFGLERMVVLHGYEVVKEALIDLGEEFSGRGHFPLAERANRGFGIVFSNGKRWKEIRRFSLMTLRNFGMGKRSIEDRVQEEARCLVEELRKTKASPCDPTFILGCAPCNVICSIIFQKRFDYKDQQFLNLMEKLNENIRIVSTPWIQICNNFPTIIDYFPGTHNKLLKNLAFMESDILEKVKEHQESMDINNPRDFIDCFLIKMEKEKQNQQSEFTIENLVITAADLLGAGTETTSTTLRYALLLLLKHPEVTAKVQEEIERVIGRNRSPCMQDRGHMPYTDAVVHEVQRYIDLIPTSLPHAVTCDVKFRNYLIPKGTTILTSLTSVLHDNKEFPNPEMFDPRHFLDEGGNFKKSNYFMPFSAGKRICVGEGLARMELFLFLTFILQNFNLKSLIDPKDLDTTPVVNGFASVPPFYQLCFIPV
T3 sequence (P17787 whole entry, looked up): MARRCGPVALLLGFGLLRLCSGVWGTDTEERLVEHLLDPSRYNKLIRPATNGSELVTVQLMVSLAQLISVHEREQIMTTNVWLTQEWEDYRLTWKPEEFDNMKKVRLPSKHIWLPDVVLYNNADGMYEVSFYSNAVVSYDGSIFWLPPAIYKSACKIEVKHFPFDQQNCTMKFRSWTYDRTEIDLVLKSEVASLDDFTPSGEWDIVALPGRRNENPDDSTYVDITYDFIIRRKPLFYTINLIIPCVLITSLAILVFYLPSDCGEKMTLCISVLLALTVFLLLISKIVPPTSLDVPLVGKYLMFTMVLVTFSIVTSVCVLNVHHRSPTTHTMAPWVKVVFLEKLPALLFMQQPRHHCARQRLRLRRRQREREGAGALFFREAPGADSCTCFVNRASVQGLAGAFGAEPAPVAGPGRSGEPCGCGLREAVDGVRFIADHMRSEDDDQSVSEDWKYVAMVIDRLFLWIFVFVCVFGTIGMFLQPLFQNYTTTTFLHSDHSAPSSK
T3 sequence (P30532 whole entry, looked up): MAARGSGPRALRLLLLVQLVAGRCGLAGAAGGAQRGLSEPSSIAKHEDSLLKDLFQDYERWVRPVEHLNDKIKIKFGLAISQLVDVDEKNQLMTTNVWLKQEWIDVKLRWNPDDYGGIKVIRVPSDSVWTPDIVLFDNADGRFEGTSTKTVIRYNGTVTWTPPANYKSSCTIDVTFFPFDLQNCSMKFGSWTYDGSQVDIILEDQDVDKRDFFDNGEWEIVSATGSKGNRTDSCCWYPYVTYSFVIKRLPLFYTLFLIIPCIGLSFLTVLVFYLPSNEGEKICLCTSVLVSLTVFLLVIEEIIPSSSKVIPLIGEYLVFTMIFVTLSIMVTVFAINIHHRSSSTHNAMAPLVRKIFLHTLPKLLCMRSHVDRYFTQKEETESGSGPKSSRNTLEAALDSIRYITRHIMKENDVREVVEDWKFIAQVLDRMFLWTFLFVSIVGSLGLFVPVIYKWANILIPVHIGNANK
T3 sequence (P30926 whole entry, looked up): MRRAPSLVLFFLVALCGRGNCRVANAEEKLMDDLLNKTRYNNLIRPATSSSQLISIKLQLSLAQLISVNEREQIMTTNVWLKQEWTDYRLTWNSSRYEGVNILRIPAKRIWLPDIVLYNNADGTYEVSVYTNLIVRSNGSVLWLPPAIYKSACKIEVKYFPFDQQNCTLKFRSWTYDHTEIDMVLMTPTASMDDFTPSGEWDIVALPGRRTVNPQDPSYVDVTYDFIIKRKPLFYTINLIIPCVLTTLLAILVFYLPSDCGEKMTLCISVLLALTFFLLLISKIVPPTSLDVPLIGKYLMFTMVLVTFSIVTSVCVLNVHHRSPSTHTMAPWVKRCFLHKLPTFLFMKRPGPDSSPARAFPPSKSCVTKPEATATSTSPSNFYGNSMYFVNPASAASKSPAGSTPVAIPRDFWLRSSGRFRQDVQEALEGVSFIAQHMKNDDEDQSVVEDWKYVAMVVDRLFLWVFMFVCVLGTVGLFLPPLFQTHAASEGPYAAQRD
T3 sequence (P32297 whole entry, looked up): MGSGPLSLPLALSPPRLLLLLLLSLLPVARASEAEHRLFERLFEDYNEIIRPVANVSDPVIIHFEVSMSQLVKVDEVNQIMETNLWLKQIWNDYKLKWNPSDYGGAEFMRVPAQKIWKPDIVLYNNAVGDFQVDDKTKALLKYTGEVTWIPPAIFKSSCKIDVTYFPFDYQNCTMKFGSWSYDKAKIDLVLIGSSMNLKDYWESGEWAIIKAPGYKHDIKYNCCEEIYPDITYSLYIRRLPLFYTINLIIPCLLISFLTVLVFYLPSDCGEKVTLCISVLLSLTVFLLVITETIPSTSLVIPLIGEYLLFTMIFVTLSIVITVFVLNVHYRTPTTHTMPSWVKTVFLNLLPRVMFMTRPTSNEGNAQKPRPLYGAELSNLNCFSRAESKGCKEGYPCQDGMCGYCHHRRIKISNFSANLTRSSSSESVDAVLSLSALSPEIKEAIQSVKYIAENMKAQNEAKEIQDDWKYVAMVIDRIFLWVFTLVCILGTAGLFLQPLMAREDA
T6 sequence (P11712 whole entry): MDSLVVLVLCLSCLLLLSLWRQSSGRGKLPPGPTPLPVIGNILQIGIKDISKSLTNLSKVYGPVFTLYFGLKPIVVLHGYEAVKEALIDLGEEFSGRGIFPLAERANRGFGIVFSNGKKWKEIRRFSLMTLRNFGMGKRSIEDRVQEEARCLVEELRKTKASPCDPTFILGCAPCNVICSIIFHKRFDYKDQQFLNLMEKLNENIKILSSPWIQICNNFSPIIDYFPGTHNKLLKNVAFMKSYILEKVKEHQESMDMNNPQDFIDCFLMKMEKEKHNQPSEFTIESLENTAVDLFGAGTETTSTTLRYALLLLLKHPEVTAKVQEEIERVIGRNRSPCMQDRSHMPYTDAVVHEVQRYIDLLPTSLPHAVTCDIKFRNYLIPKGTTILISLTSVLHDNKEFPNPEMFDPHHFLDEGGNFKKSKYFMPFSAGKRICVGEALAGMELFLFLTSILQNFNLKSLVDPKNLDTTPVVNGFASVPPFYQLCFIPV
T4 sequence (P05177 whole entry): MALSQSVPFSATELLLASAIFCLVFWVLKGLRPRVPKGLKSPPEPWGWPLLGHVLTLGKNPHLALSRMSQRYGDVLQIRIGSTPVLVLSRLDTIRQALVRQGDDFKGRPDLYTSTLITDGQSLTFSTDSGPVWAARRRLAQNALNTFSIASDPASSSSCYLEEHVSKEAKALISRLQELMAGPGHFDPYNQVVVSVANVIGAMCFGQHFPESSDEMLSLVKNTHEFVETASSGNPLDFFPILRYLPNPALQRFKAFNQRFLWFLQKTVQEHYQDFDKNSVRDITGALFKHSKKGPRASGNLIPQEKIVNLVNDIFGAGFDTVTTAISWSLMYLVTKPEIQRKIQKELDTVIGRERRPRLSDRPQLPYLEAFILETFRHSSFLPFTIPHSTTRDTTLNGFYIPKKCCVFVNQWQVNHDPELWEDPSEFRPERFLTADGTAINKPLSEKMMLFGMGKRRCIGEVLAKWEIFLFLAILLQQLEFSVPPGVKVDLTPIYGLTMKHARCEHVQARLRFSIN
T2 sequence (P20813 whole entry): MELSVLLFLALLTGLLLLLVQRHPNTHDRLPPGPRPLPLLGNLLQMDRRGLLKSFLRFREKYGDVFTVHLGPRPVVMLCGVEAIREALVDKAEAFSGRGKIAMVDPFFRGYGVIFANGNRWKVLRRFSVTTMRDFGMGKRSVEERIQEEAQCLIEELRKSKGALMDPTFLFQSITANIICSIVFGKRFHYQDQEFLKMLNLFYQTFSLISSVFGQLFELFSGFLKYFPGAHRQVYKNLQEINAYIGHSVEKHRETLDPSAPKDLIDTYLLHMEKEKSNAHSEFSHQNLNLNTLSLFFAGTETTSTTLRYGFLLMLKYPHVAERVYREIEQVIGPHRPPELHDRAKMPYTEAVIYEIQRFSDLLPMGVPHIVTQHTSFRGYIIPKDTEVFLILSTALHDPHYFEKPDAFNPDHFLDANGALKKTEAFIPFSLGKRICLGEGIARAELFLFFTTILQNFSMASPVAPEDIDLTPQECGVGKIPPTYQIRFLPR

Cc1cc(OC[C@@H]2CCN2)on1
activity at 1 µM (CYP3A4 [1]): < 70%
activity at 10 µM (CYP2B6 [2]): < 70%
activity at 1 µM (CYP3A4 [3]): < 70%
Efficacy [4]: 120%
Drug metabolism (Liver microsomes [5]): tde
inhibition [6]: > 50%
activity at 10 µM (CYP1A2 [7]): < 70%
Activity (Mus musculus [8]): Active
inhibition [9]: > 50%
inhibition [10]: > 50%
remaining at 1 h, 1 µM [11]: 53.4%
fraction unbound at up to 10 µM [12]: 0.871
Ki [13]: 311 nM
inhibition at 10 µM (hERG (KCNH2)): 0%
activity at 10 µM (CYP2C19 [14]): < 70%
Ki [15]: 8.7 nM
fraction unbound at up to 10 µM [16]: 0.918
activity at 10 µM (CYP2C9 [17]): < 70%
inhibition [18]: > 50%
activity at 1 µM (CYP1A2 [19]): < 70%
inhibition [20]: > 50%
remaining at 1 h, 10 µM [21]: 73.7%
Drug metabolism (Liver microsomes [22]): tde
inhibition [23]: > 50%
remaining at 1 h, 1 µM [24]: 67.5%
Efficacy [25]: > 70%
Ki [26]: 12 nM
inhibition [27]: > 50%
activity at 10 µM (CYP2D6 [28]): < 70%
remaining at 1 h, 10 µM [29]: 67.2%
activity at 1 µM (CYP2D6 [30]): < 70%
activity at 10 µM (CYP3A4 [31]): < 70%
activity at 1 µM (CYP2C9 [32]): < 70%
activity at 10 µM (CYP3A4 [33]): < 70%
Activity (Mus musculus [34]): Active
Activity (Mus musculus [35]): Active
Ki [36]: 86 nM
inhibition [37]: > 50%
activity at 1 µM (CYP2B6 [38]): < 70%
Ki [39]: 6.79 µM
Activity [40]: inactive
activity at 1 µM (CYP2C19 [41]): < 70%
Ki [42]: 2890 nM

Reference: ChEMBL document CHEMBL2163280 (J Med Chem, 2012)
